Key:
[1] = test system: liver-stage Plasmodium berghei; assay: Liver-stage P. berghei assay; type: cell-based, Plasmodium berghei ANKA
Procedure, shortened: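 Luciferase-expressing P. berghei ANKA sporozoites came from dissected infected Anopheles stephensi mosquitoes. 4000 sporozoites infected 15 000 HepG2 cells per well with test compound in triplicate, 0 to 50 μg/mL, final DMSO 1%. After 2 days at 37 °C, relative parasite load was read by Bright-Glo luminescence. Standard inhibition dose–response fit gave IC50, mean of two independent experiments.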

Bacillus subtilis 3610 = assay: Antibiotic assay; type: cell-based; settings: concentrations as high as 50 μg/mL
blood stage = assay: Blood stage assays; type: cell-based; settings: Plasmodium berghei, read-out: IC50 in blood stage assays
[2] = test system: HepG2 human hepatoma cells; assay: Cytotoxic assay, HepG2 cell viability; type: cell-based; settings: concentrations as high as 50 μg/mL
Procedure, shortened: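 HepG2 cells kept in DMEM with 10% FBS and 1% antibiotic–antimycotic at 37 °C, 5% CO2. Test compound in DMSO added in triplicate to 15 000 cells per well, 0 to 50 μg/mL, final DMSO 1%. Incubated 2 days at 37 °C, then viability read by CellTiter-Glo luminescence. Standard inhibition dose–response fit gave IC50, averaged from two independent experiments.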

IC50 (blood stage) | Compound | activity against liver-stage Plasmodium berghei (in words) [1] | activity against B. subtilis (in words) (Bacillus subtilis 3610) | cytotoxicity against HepG2 cells (in words) [2]
– | COc1cccc2c1C(=O)c1ccc3c(c1C2=O)C(=O)C[C@](C)(O)C3 [Compound 4, 6-deoxy-8-O-methylrabelomycin] | showed antibiotic activity | showed antibiotic activity | –
0.3 nM | O=C1C(O)=C([C@H]2CC[C@H](c3ccc(Cl)cc3)CC2)C(=O)c2ccccc21 [Atovaquone] | – | – | –
– | COc1cccc2c1C(=O)c1ccc3cc(C)cc(O)c3c1C2=O [Compound 5, X-14881 E] | showed antibiotic activity | showed antibiotic activity | moderate cytotoxicity
